This passage reports EC50, selectivity ratio and Toxicity ratio results from ChEMBL document CHEMBL1135578, “Rhodacyanine dyes as antimalarials. 1. Preliminary evaluation of their activity and toxicity” (J Med Chem, 2002).

The term EC50 denotes the concentration at which the effect is half-maximal. Higher therefore signals a less potent agent.

Series [1] deals with FM3A. The series can be described thus: Cytotoxicity against mouse mammary tumor FM3A cells representing a model of host. The class given is functional, cell-based. The method in brief: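 Growth of mouse mammary tumor FM3A cells, used as a host model, read as EC50; some entries are given as lower-effect ECx values (% growth observed) where noted.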
The test system of series [2] is Plasmodium falciparum. The series can be described thus: In vitro antimalarial activity against chloroquine-sensitive Plasmodium falciparum FCR3. The class given is functional, organism-based. An outline of the steps: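 In vitro growth of chloroquine-sensitive P. falciparum FCR-3 read as EC50; some entries are given as EC70 values (% parasite growth observed) where noted.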

Series [3] is described as follows: (§1) Selective toxicity- EC50 value of FM3A / EC50 value of Plasmodium falciparum. The class given is cell-based. The note with it: mouse, FM3A cells; read-out: Toxicity ratio. An outline of the steps: (§2)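 Ratio computed as EC50 in FM3A cells divided by EC50 against P. falciparum FCR-3.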
Series [4] relates to FM3A. Described as §1. The class given is cell-based. The conditions noted are these: mouse, fm3a. The method in brief:
as §2

For `CN1/C(=c2\s/c(=C\c3cccc[n+]3C)n(Cc3ccccc3)c2=O)Sc2ccccc21`, the EC50 in series [1] (Mus musculus, FM3A) amounted to 800 nM; in series [2] (Plasmodium falciparum), 31 nM. The selectivity ratio in series [3] amounted to 26.
Turning to `CCn1c(=O)/c(=C2\Sc3ccccc3N2C)s/c1=C\c1cccc[n+]1CCO`, the EC50 in series [1] (Mus musculus, FM3A) was over 17000 nM; in series [2] (Plasmodium falciparum), 210 nM. The selectivity ratio in series [3] is over 81.
Turning to `CCn1c(=O)/c(=C2\Sc3ccccc3N2C)s/c1=C\c1cccc[n+]1C.[Cl-]`, the EC50 in series [1] (fm3a) came out at 16000 nM; in series [2], 26 nM. The Toxicity ratio in series [4] is on record as 620.
In the case of `CCn1c(=O)/c(=C2\Sc3ccccc3N2C)s/c1=C\c1cccc[n+]1C.Cc1ccc(S(=O)(=O)[O-])cc1`, the EC50 in series [1] (fm3a) is 11000 nM; in series [2], 23 nM. Moreover, in series [4], the Toxicity ratio is recorded as 480.
`CN(C)c1ccc2nc3ccc(N(C)C)cc3[s+]c2c1` [METHYLENE BLUE ANHYDROUS]: the EC50 came to 1100 nM in series [1] (Mus musculus, FM3A) and 17 nM in series [2] (Plasmodium falciparum). Further, the selectivity ratio in series [3] worked out at 65.
The like results for `CN1/C(=c2\s/c(=C\c3cccc[n+]3C)n(C)c2=O)Sc2ccccc21` were, in that order, 3800 nM, 45 nM and 84.
As to `CCn1c(=O)/c(=C2\C=Cc3ccccc3N2C)s/c1=C\c1cccc[n+]1C`, in series [2] (Plasmodium falciparum), a half-maximal effect (EC50) was put at 240 nM.
As for `CCn1c(=O)/c(=C2\Sc3cc(C(F)(F)F)ccc3N2C)s/c1=C\c1cccc[n+]1CC`, the EC50 came to 4200 nM in series [1] (Mus musculus, FM3A) and 66 nM in series [2] (Plasmodium falciparum). In addition, the selectivity ratio in series [3] turned out to be 64.
Take `C=CCn1c(=O)/c(=C2\Sc3ccccc3N2C)s/c1=C\c1cccc[n+]1C` [listing 1 of 2 here]: the concentration for a half-maximal effect (EC50) in series [1] (Mus musculus, FM3A) was determined as 12000 nM; in series [2] it was 12 nM. Further, the selectivity ratio in series [3] stood at 1000.
As for `CCN1C(=O)CS/C1=C\c1sc2ccccc2[n+]1CC`, in series [2] (Plasmodium falciparum), the EC50 is 520 nM.
As for `CCn1c(=O)/c(=C2\Sc3ccc4ccccc4c3N2C)s/c1=C\c1cccc[n+]1CCO`, the EC50 was 5000 nM in series [1] (Mus musculus, FM3A) and 43 nM in series [2] (Plasmodium falciparum). For the same compound, in series [3], the selectivity ratio came out at 120.
`CCn1c(=O)/c(=C2\Sc3ccccc3N2C)s/c1=C\c1cccc[n+]1C.[OH-]`: the EC50 came out at 13000 nM in series [1] (fm3a) and 22 nM in series [2]. In series [4], the Toxicity ratio amounted to 590.
In the case of `CCn1c(=O)/c(=C2\Sc3ccccc3N2C)s/c1=C\c1ccc2ccccc2[n+]1C`, the EC50 in series [1] (Mus musculus, FM3A) is 580 nM; in series [2] (Plasmodium falciparum) it was 4.6 nM. In addition, the selectivity ratio in series [3] was 130.
In the case of `CC[N+]1=C(SC)S/C(=C2/Sc3ccccc3N2C)C1=O`, a half-maximal response in series [2] (Plasmodium falciparum) (EC50) required 3700 nM.
Turning to `C=C[C@H]1C[N@@]2CC[C@H]1C[C@H]2[C@H](O)c1ccnc2ccc(OC)cc12` [QUININE], in series [3], the selectivity ratio came out at 910.
The compound `CCN1C(=O)/C(=C2\Sc3ccccc3N2C)SC1=S` registered an EC50 in series [2] (Plasmodium falciparum) of over 28000 nM.
As to `CN1/C(=c2\s/c(=C\c3cc[n+](C)cc3)n(Cc3ccccc3)c2=O)Sc2ccccc21`, the EC50 in series [1] (Mus musculus, FM3A) was 810 nM; in series [2] (Plasmodium falciparum), 50 nM. Moreover, in series [3], the selectivity ratio was found to be 16.
Regarding `CCN(CC)CCCC(C)Nc1ccnc2cc(Cl)ccc12` (stereo not given) [CHLOROQUINE], the selectivity ratio in series [3] amounted to 1800.
Compound `CCn1c(=O)/c(=C2\C=CC=CN2C)s/c1=C\c1cccc[n+]1C` returned an EC50 in series [2] (Plasmodium falciparum) of 350 nM.
On to `COC(=O)c1ccccc1-c1c2ccc(=N)cc-2oc2cc(N)ccc12` [RHODAMINE123], for which the EC50 in series [1] (Mus musculus, FM3A) came to 10000 nM; in series [2] (Plasmodium falciparum), 300 nM. In addition, the selectivity ratio in series [3] came to 33.
The like results for `CCn1c(=O)/c(=C2\SCCN2C)s/c1=C\c1cccc[n+]1C` were, in that order, over 34000 nM, 230 nM and over 150.
On to `CCn1c(=O)/c(=C2\Sc3ccccc3N2C)s/c1=C\c1cc[n+](C)cc1`, for which the concentration for a half-maximal effect (EC50) is over 24000 nM in series [1] (Mus musculus, FM3A) and 56 nM in series [2] (Plasmodium falciparum). Besides, in series [3], the selectivity ratio is over 430.
On to `CCn1c(=O)/c(=C2\Sc3ccccc3N2C)s/c1=C\c1cccc[n+]1C`, for which the EC50 in series [1] (Mus musculus, FM3A) turned out to be 14000 nM; in series [2] (Plasmodium falciparum), 28 nM. Moreover, the selectivity ratio in series [3] was 500.
For the compound `CCn1c(=O)/c(=C2\Sc3ccccc3N2C)s/c1=C\c1cccc(-c2ccccc2)[n+]1C`, the EC50 came to 1900 nM in series [1] (Mus musculus, FM3A) and 56 nM in series [2] (Plasmodium falciparum). In addition, in series [3], the selectivity ratio turned out to be 34.
Consider `CN1/C(=C\c2cccc[n+]2C)Sc2ccccc21`, for which, in series [2] (Plasmodium falciparum), the EC50 came out at 240 nM.
Take `CCn1c(=O)/c(=C2\Sc3ccccc3N2C)s/c1=C\c1cc[n+](C)c2ccccc12`: the concentration for a half-maximal effect (EC50) in series [1] (Mus musculus, FM3A) amounted to 680 nM; in series [2] (Plasmodium falciparum), 7.8 nM. In addition, the selectivity ratio in series [3] came to 87.
For `CCn1c(=O)/c(=C2\Sc3ccccc3N2C)s/c1=C\c1cccc[n+]1CCCCC(=O)O`, the EC50 in series [1] (Mus musculus, FM3A) was over 18000 nM; in series [2] (Plasmodium falciparum), 680 nM. Also, the selectivity ratio in series [3] was over 26.
Take `CCn1c(=O)/c(=C2\Sc3ccccc3N2C)s/c1=C\c1cccc[n+]1CC`: the EC50 in series [1] (Mus musculus, FM3A) was 15000 nM; in series [2] (Plasmodium falciparum), 70 nM. Also, in series [3], the selectivity ratio came out at 210.
On to `C=CCn1c(=O)/c(=C2\Sc3ccccc3N2C)s/c1=C\c1cccc[n+]1C` [listing 2 of 2 here], for which the EC50 in series [2] is over 38 nM.
`CC[n+]1ccccc1/C=c1\s/c(=C2/Sc3ccccc3N2C)c(=O)n1CCCCC(=O)O`: the EC50 is over 17000 nM in series [1] (Mus musculus, FM3A) and 1500 nM in series [2] (Plasmodium falciparum). For the same compound, the selectivity ratio in series [3] is over 11.
The corresponding values for `C=CCn1c(=O)/c(=C2\Sc3ccccc3N2C)s/c1=C\c1cc[n+](C)cc1` are 6700 nM, 14 nM and 480.
